Marks after values point to notes of the source that are not given here.
Tests used:
[1] = free in neutral aqueous solution at 25 °C; cited from earlier work
[2] = target: T1, HsIYD reconstituted with FMN analogues (Homo sapiens, UniProt Q6PHW0); type: biochemical; details: I-Tyr as substrate, HsIYD reconstituted with the cofactor, pH 7.4
T1 sequence (Q6PHW0 with tags, fused parts or gaps): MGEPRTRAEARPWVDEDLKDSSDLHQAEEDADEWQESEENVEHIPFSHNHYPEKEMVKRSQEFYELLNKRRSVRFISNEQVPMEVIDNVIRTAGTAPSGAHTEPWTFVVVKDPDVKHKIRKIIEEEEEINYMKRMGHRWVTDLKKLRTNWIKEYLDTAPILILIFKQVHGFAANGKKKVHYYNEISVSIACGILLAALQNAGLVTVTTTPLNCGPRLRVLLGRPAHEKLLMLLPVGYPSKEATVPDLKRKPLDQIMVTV
How it was run: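 FMN was stripped from column-bound SUMO–HsIYD with 0.6 to 1.5 M guanidinium HCl, then the gradient was reversed. The protein was loaded with 200 μM flavin analogue for 4 h at 4 °C and washed. It was eluted with 250 mM imidazole, the tag was cleaved, and size exclusion followed. Turnover used 70–80 nM enzyme, 100 mM potassium phosphate pH 7.4, 0.5% dithionite and 25 °C, with HPLC product detection.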

[3] = cited from earlier work
HsIYD containing FMNox = target: T2, HsIYD containing FMNox (Homo sapiens, UniProt Q6PHW0); assay: Binding affinity to HsIYD containing oxidized FMN
T2 sequence (Q6PHW0 with tags, fused parts or gaps): T1 sequence (Q6PHW0 with tags, fused parts or gaps)
How it was run: (§1)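 HsIYD (residues 2–31 removed) was expressed as a SUMO fusion and purified by Ni2+ affinity and size exclusion. HhIYD carried a C-terminal His6 tag and was purified by Ni2+ affinity. Ligand was titrated into 3 μM enzyme in 110 mM potassium phosphate pH 7.4, stirred, at 25 °C. Flavin fluorescence (ex 450, em 516 nm) was read 2 min after each addition. Kd was fitted from fractional remaining fluorescence versus total enzyme and ligand.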

HhIYD containing FMNox = target: T3, HhIYD containing FMNox (Haliscomenobacter hydrossis, UniProt F4KU78); assay: Binding affinity to HhIYD containing oxidized FMN
T3 sequence (F4KU78 1-222): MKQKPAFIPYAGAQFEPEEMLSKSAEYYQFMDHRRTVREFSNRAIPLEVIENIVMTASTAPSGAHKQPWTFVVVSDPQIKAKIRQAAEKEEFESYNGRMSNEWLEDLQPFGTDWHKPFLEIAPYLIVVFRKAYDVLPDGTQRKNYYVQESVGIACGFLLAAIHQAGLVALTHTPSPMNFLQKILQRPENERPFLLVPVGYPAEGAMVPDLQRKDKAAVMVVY
How it was run: as §1

[4] = Estimated phenol pKa and phenolate fraction of substrates; type: physicochemical; details: assay conditions of pH 7.4, based on estimated pKa
[5] = target: T4, IYD from Haliscomenobacter hydrossis (HhIYD) (Haliscomenobacter hydrossis, UniProt F4KU78); assay: Catalytic deiodination; type: biochemical; details: I-Tyr turnover, pL 7.4, 100 mM potassium phosphate
T4 sequence (F4KU78 1-222): T3 sequence (F4KU78 1-222)

[6] = target: T5, Iodotyrosine deiodinase (Human, HsIYD) (Homo sapiens, UniProt Q6PHW0); assay: Catalytic deiodination; type: biochemical; details: 100 mM potassium phosphate pH 7.4, 0.5% sodium dithionite
T5 sequence (Q6PHW0 with tags, fused parts or gaps): T1 sequence (Q6PHW0 with tags, fused parts or gaps)

HhIYD = target: T6, HhIYD (Haliscomenobacter hydrossis, UniProt F4KU78); assay: Competitive inhibition of I-Tyr dehalogenation by HhIYD; type: biochemical
T6 sequence (F4KU78 1-222): T3 sequence (F4KU78 1-222)
How it was run: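 His6-tagged HhIYD (70–80 nM final) was incubated with I-Tyr in 111 mM potassium phosphate pH 7.4 at 25 °C. Dithionite (5% in 5% sodium bicarbonate) was added at one-tenth volume as reductant. Deiodinated product was quantified by reverse-phase C18 HPLC. The test compound was included as a competitive inhibitor, giving Ki against the reduced enzyme.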

SMILES	kcat [2]	Kd (HsIYD containing FMNox)	Kd (HhIYD containing FMNox)	redox potential [1]	other results
Cc1cc2c(cc1Cl)nc1c(=O)[nH]c(=O)nc-1n2C[C@H](O)[C@H](O)[C@H](O)COP(=O)(O)O [7-Cl-FMN]	3.3 ± 0.2 s^−1 × 10^−2			−128^d mV	
COc1cc2c(cc1C)nc1c(=O)[nH]c(=O)nc-1n2C[C@H](O)[C@H](O)[C@H](O)COP(=O)(O)O [8-MeO-FMN, 8-methoxy-desmethylFMN]	9.0 ± 0.3 s^−1 × 10^−2			−260^c mV	
N[C@@H](Cc1cc(I)c(O)c(I)c1)C(=O)O [I2-Tyr, diiodotyrosine]					pKa of the α-ammonium group [3]: 7.8
N[C@@H](Cc1ccc(O)c(I)c1)C(=O)O [I-Tyr, iodotyrosine]					Km ([5]; D2O): 12 ± 4 µM; kcat ([5]; D2O): 0.41 ± 0.05 s⁻¹; Km ([5]; H2O, 9% glycerol): 13 ± 4 µM; kcat ([5]; H2O, 9% glycerol): 0.39 ± 0.05 s⁻¹; Km ([5]; H2O): 23 ± 4 µM; kcat ([5]; H2O): 0.64 ± 0.08 s⁻¹; Km [6]: 19 ± 3 µM; kcat [6]: 0.12 ± 0.008 s⁻¹
N[C@@H](Cc1ccc(O)c(F)c1)C(=O)O [fluorotyrosine, 3-fluorotyrosine]					Ki (HhIYD): 10.7 ± 0.1 µM

Further lines, with some results ahead:

kcat [2]	Kd (HsIYD containing FMNox)	Kd (HhIYD containing FMNox)	SMILES	redox potential [1]	other results
5.2 ± 0.2 s^−1 × 10^−2			Cc1cc2nc3c(=O)[nH]c(=O)nc-3n(C[C@H](O)[C@H](O)[C@H](O)COP(=O)(O)O)c2cc1C [FMN, Flavin Mononucleotide]	−205^d mV	
	7 ± 0.03 µM	7.3 ± 0.4 µM	N#Cc1cc(C[C@H](N)C(=O)O)cc(I)c1O [I-CN-Tyr, 3-cyano-5-iodotyrosine]		fraction existing in phenolate form [4]: 98%
	0.9 ± 0.1 µM	6.9 ± 0.3 µM	N[C@@H](Cc1cc(F)c(O)c(I)c1)C(=O)O [I-F-Tyr, 3-fluoro-5-iodotyrosine]		
	2.6 ± 0.03 µM	1.7 ± 0.1 µM	Cc1cc(C[C@H](N)C(=O)O)cc(I)c1O [I-Me-Tyr, 3-Iodo-5-methyltyrosine]		fraction existing in phenolate form [4]: 3.4%
	6.3 ± 0.3 µM	4.3 ± 0.4 µM	COc1cc(C[C@H](N)C(=O)O)cc(I)c1O [I-MeO-Tyr, 3-iodo-5-methoxytyrosine]		
